Hits are enriched below; roughly 2.3% of the tested compounds scored in any of these assays.
TRPC4 act – activators of mouse TRPC4 channel; HEK293 TRPC4beta/mu-opioid, Fluo4 calcium fluorescence; active compounds read high; B-score at 10 µM; 0.49% of 310,000 active; AID 2237;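 active = B-score above 5 SD of library B-scores, and initial fluorescence ratio not above library mean plus 5 SD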;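 also: positive B-score marks a calcium rise read as TRPC4 activation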
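System – HEK293 cells stably co-expressing mouse TRPC4beta and mu-opioid receptor · Signal – Fluo4 calcium-sensitive dye fluorescence, kinetic, 1 Hz baseline · Benchmarks – buffer (low) and maximal DAMGO (high) · Read-out – B score of integrated fluorescence ratio per well · Incubation – dye loading 45 min room temperature, 110 s kinetic read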
TRPC4 PAM – allosterically enhances the mouse TRPC4 cation channel; Q9QUQ5; HEK293 TRPC4beta/mu-opioid, DAMGO EC20, Fluo-4 Ca2+ flux; active compounds read high; B-score at 10 µM; 0.42% of 310,000 active;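 active = B-score of calcium response area above 5 SD of library B-scores, with initial fluorescence ratio within 5 SD of library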;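 also: B-score of integrated fluorescence ratio over time as area under calcium response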
TRPC4 block – TRPC4 (mouse) channel inhibition; AID 2247; HEK293 TRPC4beta/mu-opioid, DAMGO-evoked Fluo4 calcium flux; active compounds read low; Q9QUQ5; B-score at 10 µM; 0.39% of 300,000 active;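 active = B-score over 3 SD under the library average, no early fluorescence shift, positive overall ratio signal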
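Assay system: HEK293 cells with stable TRPC4beta plus mu-opioid receptor expression; Probe or stimulus: DAMGO in two steps, submaximal then maximal; Dosing: single-point compound dosing; Measured by: Fluo4 calcium-dye fluorescence, kinetic read; Read-out basis: B score from integrated Fluo4 fluorescence ratio.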
TRPC6 activator – activators of mouse TRPC6 channel; AID 2550; 0.13% of 310,000 active; Q61143; B-score at 10 µM; HEK293-TRPC6 membrane potential dye fluorescence; active compounds read high;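 active = B-score of the integrated fluorescence ratio above library mean plus 3 SD, and starting fluorescence ratio within library mean plus 5 SD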;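 also: higher score means more depolarization so channel activation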
Target sequence (Q61143 whole entry, looked up): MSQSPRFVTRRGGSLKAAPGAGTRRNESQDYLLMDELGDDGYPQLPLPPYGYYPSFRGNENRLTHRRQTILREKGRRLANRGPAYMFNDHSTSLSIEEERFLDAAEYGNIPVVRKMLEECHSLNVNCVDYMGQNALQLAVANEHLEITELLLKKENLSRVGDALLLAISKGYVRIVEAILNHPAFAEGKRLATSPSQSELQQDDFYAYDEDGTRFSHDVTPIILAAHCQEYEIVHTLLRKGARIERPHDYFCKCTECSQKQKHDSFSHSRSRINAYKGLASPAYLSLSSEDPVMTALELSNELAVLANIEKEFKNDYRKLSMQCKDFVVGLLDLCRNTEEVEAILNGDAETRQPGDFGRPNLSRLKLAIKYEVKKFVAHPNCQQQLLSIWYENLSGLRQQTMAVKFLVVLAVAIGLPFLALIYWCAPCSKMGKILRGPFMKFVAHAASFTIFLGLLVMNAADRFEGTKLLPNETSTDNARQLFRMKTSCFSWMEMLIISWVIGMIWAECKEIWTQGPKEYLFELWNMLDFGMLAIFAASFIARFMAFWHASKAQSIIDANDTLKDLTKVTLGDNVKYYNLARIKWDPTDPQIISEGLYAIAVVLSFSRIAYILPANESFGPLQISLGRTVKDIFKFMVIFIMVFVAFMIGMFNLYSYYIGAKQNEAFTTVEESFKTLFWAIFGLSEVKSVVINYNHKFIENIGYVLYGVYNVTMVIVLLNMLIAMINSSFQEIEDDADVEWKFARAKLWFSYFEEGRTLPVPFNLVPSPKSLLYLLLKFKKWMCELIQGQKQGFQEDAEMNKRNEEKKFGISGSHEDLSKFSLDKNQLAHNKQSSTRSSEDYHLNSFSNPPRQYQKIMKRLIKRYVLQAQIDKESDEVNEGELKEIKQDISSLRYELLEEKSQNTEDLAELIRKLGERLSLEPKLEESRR
TRPC6 inh – blocks the mouse TRPC6 cation channel; B-score at 10 µM; HEK293-TRPC6, membrane potential dye, ACh-evoked depolarization; active compounds read low; 1.1% of 310,000 active;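 active = B-score under library mean minus 3 SD, initial fluorescence not abnormally high, positive integrated signal ratio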;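 also: B-score derived from integrated fluorescence ratio over the kinetic read; more negative B-score means stronger inhibition of depolarization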
* marks the source's active call; other numbers are inactive results; i = inactive.

SMILES	TRPC4 act	TRPC4 PAM	TRPC4 block	TRPC6 activator	TRPC6 inh
Cn1c(=O)n(C)c2cc([N+](=O)[O-])c(N3CCN(S(C)(=O)=O)CC3)cc21	i	i	i	i	i
CCOc1ccccc1NS(=O)(=O)c1ccc2[nH]c(=O)[nH]c2c1	i	13*	i	i	i
CCOc1ccc2nc(C)cc(Nc3ccc(N4CCOCC4)cc3)c2c1	i	i	i	i	i
Cc1cc(NC(=O)CSCC(=O)Nc2nc3ccccc3[nH]2)no1	i	i	i	i	i
COc1ccccc1N1CCN(c2ncc(C(=O)N3CCN(c4cccc(Cl)c4)CC3)c3ccccc23)CC1	i	21*	i	i	i
CC(OC(=O)Cc1n[nH]c(=O)c2ccccc12)C(=O)Nc1cccc([N+](=O)[O-])c1 (stereo not given)	i	11*	i	i	i
Cc1ccccc1N1CC(C(=O)Nc2ccc(S(=O)(=O)N3CCOCC3)cc2)CC1=O (stereo not given)	i	i	i	i	i
CN(C)c1ccc(NC(=O)C2C3C=CC(C3)C2C(=O)O)cc1 (stereo not given)	i	21*	i	i	i
C/C(=N\NC(=O)CNc1ccccc1)c1ccccc1	i	i	i	i	i
Cc1cc(Nc2cccc(F)c2)n2c(n1)nc1ccccc12	i	i	i	i	i
COC(=O)c1cccc(NC(=S)Nc2cccc(Cl)c2Cl)c1	i	i	-6*	i	i
Cc1onc(-c2ccccc2)c1C(=O)NNC(=S)NC(=O)c1ccc(Br)cc1	250*	i	i	i	i
CCc1cc2c(CN3CCN(C)CC3)cc(=O)oc2cc1O	51*	i	i	i	i
CS(=O)(=O)c1ccc2nc(NC(=O)c3ccccc3Br)sc2c1	i	i	i	i	i
CCOc1ccccc1Nc1ncnc2ccc(Br)cc12	i	i	i	i	i
COc1cccc(OCCNC(=O)CSc2ccc(C(F)(F)F)cc2[N+](=O)[O-])c1	i	i	i	i	i
CC12CCC(C(=O)Nc3cccc(Cl)c3Cl)([C@H](Br)C1=O)C2(C)C (stereo not given in full)	i	i	i	i	i
Cn1c(=O)c2c(nc(CN3CCc4ccccc4C3)n2Cc2ccc(F)cc2)n(C)c1=O	i	23*	i	i	i
C/C(CC(=O)NC(C)(C)C)=N\NC(=O)COc1ccc(C)cc1Br	i	11*	i	i	i
CN(C)CCCN(C(=O)c1ccc(S(=O)(=O)N2CCc3ccccc3C2)cc1)c1nc2c(F)cc(F)cc2s1	58*	i	i	i	i
CN(Cc1ccccc1)Cc1nc2c(c(=O)n(C)c(=O)n2C)n1Cc1ccc(F)cc1	i	i	i	i	i
COC(=O)[C@H]1[C@H](c2ccccc2)[C@H](C(=O)OC)O[C@H]1c1ccccc1	i	i	i	i	i
CC(C)(C)NCC(O)CON=C1c2ccccc2-c2ccccc21 (stereo not given)	i	10*	i	i	i
Cc1ccc(C)c(N2C(=O)c3ccc(C(=O)OCC(=O)c4c(N)n(C)c(=O)n(C)c4=O)cc3C2=O)c1	i	11*	i	i	i
COc1ccc(N2C(=O)CC(C)(C)CC2=O)cc1OC	i	i	i	i	i
SMILES	TRPC4 act	TRPC4 PAM	TRPC4 block	TRPC6 activator	TRPC6 inh
O=C(O)CCNc1nc(-c2ccccc2)c2cc(Br)ccc2n1	i	16*	i	i	i
CC1(C)CC(NC(=O)c2cc(COc3cccc(C(F)(F)F)c3)on2)CCO1 (stereo not given)	i	i	-6*	i	i
CC1CCN(C2=C(NS(=O)(=O)c3ccc(Br)cc3)C(=O)c3ccccc3C2=O)CC1	i	i	i	i	i
COc1ccc(Nc2c3c(nc4ccccc24)CCC3)c(OC)c1	i	i	-5*	i	i
CC(=O)N1CCN(c2ccc(OC[C@H]3CO[C@](Cn4ccnc4)(c4ccc(Cl)cc4Cl)O3)cc2)CC1	52*	i	i	i	i
O=C1OC(N2CCN(C/C=C/c3ccccc3)CC2)c2ccccc21 (stereo not given)	83*	i	i	i	i
CCCNC(=O)CN1C(=O)NC(Cc2c[nH]c3ccccc23)C1=O (stereo not given)	i	i	i	i	i
COc1cc2c(cc1OC)C1(NCC2)C(=O)Nc2ccccc21 (stereo not given)	i	i	i	i	i
CCOC(=O)c1ccc(NC(=S)N2CCSC2c2ccc(Cl)cc2)cc1 (stereo not given)	i	20*	i	i	i
CCC(Sc1nc2ccncc2[nH]1)C(=O)Nc1ccc(C)c(Cl)c1 (stereo not given)	i	i	i	i	i
CCCN(CCC)CCCNS(=O)(=O)c1cc(Br)cc2c1N(C(C)=O)CC2	62*	i	i	i	i
O=C(CC(=O)c1c(F)cccc1Cl)c1ccccc1O	84*	i	i	i	i
CCCCN(CC)CCNC(=O)c1cc2c(=O)n(C)c3ccccc3c2n1C	67*	14*	i	i	i
Clc1ccc(OCCN2CCOCC2)cc1Cl	i	i	i	i	i
COc1cc(C(=S)N2CCOCC2)ccc1OC(=O)c1cccc(C)c1	i	i	i	i	i
CCOP(=O)(OCC)c1nc(-c2ccc(Cl)cc2Cl)oc1N1CCCCC1	i	19*	i	i	i
CC1C(=O)N2CCCc3cc(NC(=O)C(=O)NCc4ccccn4)cc1c32 (stereo not given)	i	i	i	i	i
COc1ccc(OCC(=O)Nc2ccccc2N2CCN(C)CC2)cc1	i	i	-6*	i	i
CCn1c(SCC(=O)Nc2nncs2)nnc1C(C)NC(=O)c1ccccc1Br (stereo not given)	i	i	i	i	i
Cc1cc(-c2nn(-c3ccccc3F)cc2CNCCc2cnc[nH]2)c(C)s1	125*	i	i	i	i
CC(C)c1cc(-c2cc(C(=O)Nc3ccccc3)on2)nc(NCC2CC2)n1	i	i	i	i	i
Cn1c(=O)c2c(SCC(=O)N3CCCC3)nc(CC(C)(C)C)nc2n(C)c1=O	i	i	i	i	i
CC(=O)c1ccc(NC(=O)/C(=C\c2cccs2)NC(=O)c2ccco2)cc1	i	i	i	i	i
CCN1C(=O)/C(=C\N2CCCc3ccccc32)SC1=S	i	20*	i	i	i
CC(C)c1cc(-c2cc(C(=O)NCc3ccccc3)on2)nc(NCC2CC2)n1	i	10*	i	i	i
O=C(c1cccc(C(=O)N2CCN(c3ccccc3)CC2)c1)N1CCN(c2ccccc2)CC1	i	i	-7*	i	i
